Experimental data as given in article PMC5644278 (Alzheimer's & Dementia : Translational Research & Clinical …, 2016).

Key:
healthy male subjects [1] = experiment: Treatment emergent adverse events, single dose study; assay type: in vivo, human; conditions: donepezil 10 mg oral
healthy male subjects [2] = experiment: Adaptive tracking; assay type: in vivo, human; conditions: donepezil 10 mg oral; healthy elderly males
Outline: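 Healthy males got one intranasal spray dose in a double-dummy design with oral capsules: 11 mg for young subjects, 22 or 33 mg for elderly subjects, 6 per dose, with age-matched nasal placebo. NeuroCart tests were run twice before dosing, then at 1, 2, 3, 4, 5, 6, 8 and 10 h after, in a quiet room, one subject per session. Analysis was mixed-model ANOVA: treatment, time and treatment×time fixed, subject random, baseline as covariate.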

## COc1cc2c(cc1OC)C(=O)C(CC1CCN(Cc3ccccc3)CC1)C2 (stereo not shown) [donepezil, reference compound]
Healthy male subjects [1]; healthy elderly males
  Nausea, incidence: 16.7%
Healthy male subjects [1]; healthy elderly subjects
  Diarrhea, incidence: 33.3%
  Vomiting, incidence: 16.7%
Healthy male subjects [2]
  adaptive tracking compared with placebo (in words): improvement
